Converted amounts (≈) assume the structure as drawn.
What was measured:
Type in all cases: functional
Staphylococcus aureus [1] = assay: Antibacterial activity against methicillin-resistant Staphylococcus aureus ATCC 43300 after 24 hrs by CLSI based broth micro dilution method
How it was run: (§1)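 Broth microdilution run per CLSI. MRSA ATCC 43300 served as the QC strain, with the CLSI QC range as reference. S. aureus AD3 and 144 are clinical isolates from Guangdong Province. Pleuromutilin and tiamulin were run as reference drugs.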

Staphylococcus aureus [2] = assay: Antibacterial activity against Staphylococcus aureus ATCC 29213 after 24 hrs by CLSI based broth micro dilution method; how it was run: as §1
Escherichia coli [3] = assay: Bactericidal activity against Escherichia coli ATCC 25922 preincubated 16 to 20 hrs followed by subculturing and measured after over night
How it was run: (§2)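 MBC by CLSI broth microdilution on the same strain panel: S. aureus ATCC 43300, ATCC 29213, clinical isolates AD3 and 144, E. coli ATCC 25922; ATCC 43300 served as QC strain.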

Staphylococcus aureus [4] = assay: Bactericidal activity against methicillin-resistant Staphylococcus aureus ATCC 43300 preincubated 16 to 20 hrs followed by subculturing and measured after over night
How it was run: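 MBC determined by the CLSI broth microdilution method against MRSA ATCC 43300, with ATCC 43300 also serving as the QC strain. Pleuromutilin and tiamulin were reference drugs.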

[5] = Ratio of MBC for bactericidal activity against methicillin-resistant Staphylococcus aureus ATCC 43300 to MIC for antibacterial activity against methicillin-resistant Staphylococcus aureus ATCC 4330
Staphylococcus aureus [6] = assay: Antibacterial activity against Staphylococcus aureus 144 after 24 hrs by CLSI based broth micro dilution method; how it was run: as §1
Staphylococcus aureus [7] = assay: Antibacterial activity against Staphylococcus aureus AD3 after 24 hrs by CLSI based broth micro dilution method
How it was run: (§3)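 CLSI broth microdilution MIC against S. aureus ATCC 43300 (MRSA), ATCC 29213, clinical isolates AD3 and 144 (Guangdong Province), and E. coli ATCC 25922; ATCC 43300 served as QC strain, with the CLSI quality control range as reference.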

Staphylococcus aureus [8] = assay: Bactericidal activity against Staphylococcus aureus ATCC 29213 preincubated 16 to 20 hrs followed by subculturing and measured after over night; how it was run: as §2
Staphylococcus aureus [9] = assay: Bactericidal activity against Staphylococcus aureus 144 preincubated 16 to 20 hrs followed by subculturing and measured after over night; how it was run: as §2
Staphylococcus aureus [10] = assay: Bactericidal activity against Staphylococcus aureus AD3 preincubated 16 to 20 hrs followed by subculturing and measured after over night; how it was run: as §2
Escherichia coli [11] = assay: Antibacterial activity against Escherichia coli ATCC 25922 after 24 hrs by CLSI based broth micro dilution method; how it was run: as §3

SMILES	MIC (Staphylococcus aureus [1]) [µg/mL]	MIC (Staphylococcus aureus [2]) [µg/mL]	MBC (Escherichia coli [3]) [µg/mL]	MBC (Staphylococcus aureus [4]) [µg/mL]	Ratio [5]	MIC (Staphylococcus aureus [6]) [µg/mL]	MIC (Staphylococcus aureus [7]) [µg/mL]	MBC (Staphylococcus aureus [8]) [µg/mL]	MBC (Staphylococcus aureus [9]) [µg/mL]	MBC (Staphylococcus aureus [10]) [µg/mL]	MIC (Escherichia coli [11]) [µg/mL]
C=C[C@]1(C)C[C@@H](OC(=O)CSc2ccccc2NC(=O)Cn2cc(CN3CCN(c4ccccc4)CC3)nn2)[C@]2(C)[C@H](C)CC[C@]3(CCC(=O)[C@H]32)[C@@H](C)[C@@H]1O	0.5 (≈ 0.65 µM)	0.5 (≈ 0.65 µM)	> 32	0.5 (≈ 0.65 µM)	1	1 (≈ 1.3 µM)	0.5 (≈ 0.65 µM)	0.5 (≈ 0.65 µM)	2 (≈ 2.6 µM)	1 (≈ 1.3 µM)	> 32
C=C[C@]1(C)C[C@@H](OC(=O)CSc2ccccc2NC(=O)Cn2cc(CN3CCN(c4ccc(Cl)cc4)CC3)nn2)[C@]2(C)[C@H](C)CC[C@]3(CCC(=O)[C@H]32)[C@@H](C)[C@@H]1O	0.5 (≈ 0.622 µM)	1 (≈ 1.24 µM)	> 32	1 (≈ 1.24 µM)	1	2 (≈ 2.49 µM)	2 (≈ 2.49 µM)	4 (≈ 4.98 µM)	2 (≈ 2.49 µM)	4 (≈ 4.98 µM)	> 32
C=C[C@]1(C)C[C@@H](OC(=O)CSc2ccccc2NC(=O)Cn2cc(CN3CCN(c4ccc(O)cc4)CC3)nn2)[C@]2(C)[C@H](C)CC[C@]3(CCC(=O)[C@H]32)[C@@H](C)[C@@H]1O	2 (≈ 2.55 µM)	2 (≈ 2.55 µM)	> 32	4 (≈ 5.1 µM)	1	2 (≈ 2.55 µM)	2 (≈ 2.55 µM)	4 (≈ 5.1 µM)	8 (≈ 10.2 µM)	4 (≈ 5.1 µM)	> 32
C=C[C@]1(C)C[C@@H](OC(=O)CSc2ccccc2NC(=O)Cn2cc(CN3CCN(c4ccc(F)cc4)CC3)nn2)[C@]2(C)[C@H](C)CC[C@]3(CCC(=O)[C@H]32)[C@@H](C)[C@@H]1O	1 (≈ 1.27 µM)	0.5 (≈ 0.635 µM)	> 32	1 (≈ 1.27 µM)	1	1 (≈ 1.27 µM)	0.5 (≈ 0.635 µM)	0.5 (≈ 0.635 µM)	2 (≈ 2.54 µM)	1 (≈ 1.27 µM)	> 32
C=C[C@]1(C)C[C@@H](OC(=O)CSc2ccccc2NC(=O)Cn2cc(CN3CCN(c4cccc(F)c4)CC3)nn2)[C@]2(C)[C@H](C)CC[C@]3(CCC(=O)[C@H]32)[C@@H](C)[C@@H]1O	1 (≈ 1.27 µM)	0.5 (≈ 0.635 µM)	> 32	2 (≈ 2.54 µM)	1	1 (≈ 1.27 µM)	0.5 (≈ 0.635 µM)	0.5 (≈ 0.635 µM)	2 (≈ 2.54 µM)	1 (≈ 1.27 µM)	> 32
C=C[C@]1(C)C[C@@H](OC(=O)CSc2ccccc2NC(=O)Cn2cc(CN3CCOCC3)nn2)[C@]2(C)[C@H](C)CC[C@]3(CCC(=O)[C@H]32)[C@@H](C)[C@@H]1O	0.5 (≈ 0.721 µM)	0.5 (≈ 0.721 µM)	> 32	1 (≈ 1.44 µM)	1	1 (≈ 1.44 µM)	1 (≈ 1.44 µM)	0.5 (≈ 0.721 µM)	1 (≈ 1.44 µM)	2 (≈ 2.88 µM)	> 32
C=C[C@]1(C)C[C@@H](OC(=O)CSc2ccccc2NC(=O)Cn2cc(CN3CCN(c4ccc(C)cc4)CC3)nn2)[C@]2(C)[C@H](C)CC[C@]3(CCC(=O)[C@H]32)[C@@H](C)[C@@H]1O	1 (≈ 1.28 µM)	0.5 (≈ 0.639 µM)	> 32	4 (≈ 5.11 µM)	1	1 (≈ 1.28 µM)	1 (≈ 1.28 µM)	0.5 (≈ 0.639 µM)	2 (≈ 2.55 µM)	2 (≈ 2.55 µM)	> 32
C=C[C@]1(C)C[C@@H](OC(=O)CSc2ccccc2NC(=O)Cn2cc(CN3CCN(c4cccc(C)c4)CC3)nn2)[C@]2(C)[C@H](C)CC[C@]3(CCC(=O)[C@H]32)[C@@H](C)[C@@H]1O	1 (≈ 1.28 µM)	1 (≈ 1.28 µM)	> 32	1 (≈ 1.28 µM)	1	1 (≈ 1.28 µM)	2 (≈ 2.55 µM)	2 (≈ 2.55 µM)	8 (≈ 10.2 µM)	4 (≈ 5.11 µM)	> 32
C=C[C@]1(C)C[C@@H](OC(=O)CSc2ccccc2NC(=O)Cn2cc(CN3CCC(CCO)CC3)nn2)[C@]2(C)[C@H](C)CC[C@]3(CCC(=O)[C@H]32)[C@@H](C)[C@@H]1O	0.5 (≈ 0.679 µM)	0.5 (≈ 0.679 µM)	> 32	1 (≈ 1.36 µM)	1	0.5 (≈ 0.679 µM)	1 (≈ 1.36 µM)	0.5 (≈ 0.679 µM)	0.5 (≈ 0.679 µM)	1 (≈ 1.36 µM)	> 32
C=C[C@]1(C)C[C@@H](OC(=O)CSc2ccccc2NC(=O)Cn2cc(CN3CCN(c4ccccc4C)CC3)nn2)[C@]2(C)[C@H](C)CC[C@]3(CCC(=O)[C@H]32)[C@@H](C)[C@@H]1O	1 (≈ 1.28 µM)	1 (≈ 1.28 µM)	> 32	1 (≈ 1.28 µM)	1	1 (≈ 1.28 µM)	2 (≈ 2.55 µM)	2 (≈ 2.55 µM)	4 (≈ 5.11 µM)	4 (≈ 5.11 µM)	> 32
C=C[C@]1(C)C[C@@H](OC(=O)CSc2ccccc2NC(=O)Cn2cc(CN3CCCCC3)nn2)[C@]2(C)[C@H](C)CC[C@]3(CCC(=O)[C@H]32)[C@@H](C)[C@@H]1O	0.5 (≈ 0.723 µM)	0.5 (≈ 0.723 µM)	> 32	2 (≈ 2.89 µM)	1	1 (≈ 1.45 µM)	0.5 (≈ 0.723 µM)	0.5 (≈ 0.723 µM)	1 (≈ 1.45 µM)	0.5 (≈ 0.723 µM)	> 32
C=C[C@]1(C)C[C@@H](OC(=O)CSc2ccccc2NC(=O)Cn2cc(CN3CCN(C)CC3)nn2)[C@]2(C)[C@H](C)CC[C@]3(CCC(=O)[C@H]32)[C@@H](C)[C@@H]1O	0.25 (≈ 0.354 µM)	0.25 (≈ 0.354 µM)	> 32	0.5 (≈ 0.707 µM)	1	0.5 (≈ 0.707 µM)	0.5 (≈ 0.707 µM)	0.5 (≈ 0.707 µM)	2 (≈ 2.83 µM)	1 (≈ 1.41 µM)	> 32
C=C[C@]1(C)C[C@@H](OC(=O)CSc2ccccc2NC(=O)Cn2cc(CN3CCN(c4ccccc4[N+](=O)[O-])CC3)nn2)[C@]2(C)[C@H](C)CC[C@]3(CCC(=O)[C@H]32)[C@@H](C)[C@@H]1O	0.5 (≈ 0.614 µM)	0.25 (≈ 0.307 µM)	> 32	1 (≈ 1.23 µM)	1	0.5 (≈ 0.614 µM)	0.5 (≈ 0.614 µM)	0.25 (≈ 0.307 µM)	2 (≈ 2.46 µM)	1 (≈ 1.23 µM)	> 32
C=C[C@]1(C)C[C@@H](OC(=O)CSc2ccccc2NC(=O)Cn2cc(CN3CCN(c4ccccc4Cl)CC3)nn2)[C@]2(C)[C@H](C)CC[C@]3(CCC(=O)[C@H]32)[C@@H](C)[C@@H]1O	1 (≈ 1.24 µM)	1 (≈ 1.24 µM)	> 32	2 (≈ 2.49 µM)	1	2 (≈ 2.49 µM)	2 (≈ 2.49 µM)	2 (≈ 2.49 µM)	4 (≈ 4.98 µM)	2 (≈ 2.49 µM)	> 32
C=C[C@]1(C)C[C@@H](OC(=O)CSc2ccccc2NC(=O)Cn2cc(CN3CCCC3)nn2)[C@]2(C)[C@H](C)CC[C@]3(CCC(=O)[C@H]32)[C@@H](C)[C@@H]1O	0.25 (≈ 0.369 µM)	0.25 (≈ 0.369 µM)	> 32	0.5 (≈ 0.738 µM)	1	0.25 (≈ 0.369 µM)	0.25 (≈ 0.369 µM)	4 (≈ 5.9 µM)	0.5 (≈ 0.738 µM)	0.5 (≈ 0.738 µM)	> 32
C=C[C@]1(C)C[C@@H](OC(=O)CSc2ccccc2NC(=O)Cn2cc(CN3CCN(c4cccc(O)c4)CC3)nn2)[C@]2(C)[C@H](C)CC[C@]3(CCC(=O)[C@H]32)[C@@H](C)[C@@H]1O	0.25 (≈ 0.318 µM)	0.25 (≈ 0.318 µM)	> 32	0.5 (≈ 0.637 µM)	1	0.5 (≈ 0.637 µM)	0.25 (≈ 0.318 µM)	0.5 (≈ 0.637 µM)	1 (≈ 1.27 µM)	0.5 (≈ 0.637 µM)	> 32
C=C[C@]1(C)C[C@@H](OC(=O)CSc2ccccc2NC(=O)Cn2cc(CN3CCCC(CO)C3)nn2)[C@]2(C)[C@H](C)CC[C@]3(CCC(=O)[C@H]32)[C@@H](C)[C@@H]1O (stereo partly specified)	0.5 (≈ 0.693 µM)	0.5 (≈ 0.693 µM)	> 32	0.5 (≈ 0.693 µM)	1	0.5 (≈ 0.693 µM)	0.5 (≈ 0.693 µM)	0.5 (≈ 0.693 µM)	0.5 (≈ 0.693 µM)	1 (≈ 1.39 µM)	> 32
C=C[C@]1(C)C[C@@H](OC(=O)CSc2ccccc2NC(=O)Cn2cc(CN3CCN(c4ccc(OC)cc4)CC3)nn2)[C@]2(C)[C@H](C)CC[C@]3(CCC(=O)[C@H]32)[C@@H](C)[C@@H]1O	1 (≈ 1.25 µM)	0.5 (≈ 0.626 µM)	> 32	1 (≈ 1.25 µM)	1	1 (≈ 1.25 µM)	1 (≈ 1.25 µM)	0.5 (≈ 0.626 µM)	2 (≈ 2.5 µM)	1 (≈ 1.25 µM)	> 32
C=C[C@]1(C)C[C@@H](OC(=O)CO)[C@]2(C)[C@H](C)CC[C@]3(CCC(=O)[C@H]32)[C@@H](C)[C@@H]1O [PLEUROMULIN]	2 (≈ 5.28 µM)	1 (≈ 2.64 µM)		4 (≈ 10.6 µM)		2 (≈ 5.28 µM)	2 (≈ 5.28 µM)	2 (≈ 5.28 µM)	4 (≈ 10.6 µM)	4 (≈ 10.6 µM)	
